Experiments:
[1] = test system: KB; assay: Antiproliferative activity against human KB cells after 72 hrs by SRB assay; type: functional
Method in brief: (§1)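 Cells fixed in situ with 10% TCA at time of drug addition as time-zero reference. Drug exposure 72 h after attachment, then 10% TCA fixation and 0.4% SRB in 1% HOAc for 10 min. Unbound dye washed off with 1% HOAc, bound dye dissolved in 10 mM trizma base, absorbance read at 515 nm. GI50 is the concentration halving net protein increase relative to control.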

[2] = Antiproliferative activity against human KBVIN cells after 72 hrs by SRB assay; type: functional; method in brief: as §1
[3] = test system: A549; assay: Antiproliferative activity against human A549 cells after 72 hrs by SRB assay; type: functional; details: A549, 72 h; method in brief: as §1
[4] = test system: DU-145; assay: Antiproliferative activity against human DU145 cells after 72 hrs by SRB assay; type: functional; details: DU-145, 72 h; method in brief: as §1
[5] = test system: A549; assay: Induction of cell cycle arrest in human A549 cells assessed as G0/G1 phase cells at 5 mg after 48 hrs by FACS-based flow cytometry (reference value: 26.9%); type: functional
[6] = test system: A549; assay: Induction of cell cycle arrest in human A549 cells assessed as G0/G1 phase cells at 1 mg after 48 hrs by FACS-based flow cytometry (reference value: 26.9%); type: functional
[7] = test system: A549; assay: Induction of apoptosis in human A549 cells after 48 hrs by DNA fluorochrome Hoechst-staining based fluorescence microscopy; type: functional, cell-based
Method in brief: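 A549 seeded at 5 × 10^3 cells/well, treated at 0, 1, 5 and 10 µg/mL for 48 h. Monolayer fixed and stained with Hoechst 33258 for 20 min, washed with PBS, examined by fluorescence microscopy. Cells with condensed or fragmented, brightly stained nuclei scored apoptotic. Three independent experiments.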

[8] = test system: A549; assay: Induction of cell cycle arrest in human A549 cells assessed as G2/M phase cells at 1 mg after 48 hrs by FACS-based flow cytometry (reference value: 6.36%); type: functional
[9] = test system: A549; assay: Induction of cell cycle arrest in human A549 cells assessed as S phase cells at 1 mg after 48 hrs by FACS-based flow cytometry (reference value: 66.74%); type: functional
[10] = test system: A549; assay: Induction of cell cycle arrest in human A549 cells assessed as S phase cells at 5 mg after 48 hrs by FACS-based flow cytometry (reference value: 66.74%); type: functional
[11] = test system: A549; assay: Antiproliferative activity against human A549 cells after 48 hrs by MTT assay; type: functional, cell-based
Method in brief: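 A549 seeded at 5 × 10^3 cells/well. Exposed to 0.06, 0.23, 0.94, 3.75, 15 or 60 μg/mL for 48 h, then medium replaced. MTT (5 mg/mL solution) added for 4 h at 37 °C, formazan dissolved in DMSO, absorbance at 570 nm. Viability expressed as % of untreated cells. Mean ± SD of three independent experiments.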

[12] = test system: A549; assay: Induction of cell cycle arrest in human A549 cells assessed as G2/M phase cells at 5 mg after 48 hrs by FACS-based flow cytometry (reference value: 6.36%); type: functional
[13] = test system: A549; assay: Induction of cell cycle arrest in human A549 cells assessed as G0/G1 phase cells at 10 mg after 48 hrs by FACS-based flow cytometry (reference value: 26.9%); type: functional
[14] = test system: A549; assay: Induction of cell cycle arrest in human A549 cells assessed as S phase cells at 10 mg after 48 hrs by FACS-based flow cytometry (reference value: 66.74%); type: functional
[15] = test system: A549; assay: Induction of cell cycle arrest in human A549 cells assessed as G2/M phase cells at 10 mg after 48 hrs by FACS-based flow cytometry (reference value: 6.36%); type: functional

Compound | GI50 [1] | GI50 [2] | GI50 [3] | GI50 [4] | further results
CCc1oc2c(C)c(OCc3cccc(C(F)(F)F)c3)ccc2c(=O)c1Br | > 22.7 µM | > 22.7 µM | > 22.7 µM | > 22.7 µM | 
CCc1cc(=O)c2ccc(OC(C)C)c(CBr)c2o1 | > 30.8 µM | > 30.8 µM | > 30.8 µM | > 30.8 µM | 
Cc1cc(=O)oc2cc(SC3CCOC3=O)ccc12 (stereo not given) | > 36.2 µM | > 36.2 µM | > 36.2 µM | > 36.2 µM | 
Cc1cc(=O)oc2cc(SCc3cccc(C(F)(F)F)c3)ccc12 | > 28.5 µM | > 28.5 µM | > 28.5 µM | > 28.5 µM | 
CCc1cc(=O)c2ccc(OCc3ccccc3)c(C)c2o1 | > 34 µM | 24.8 µM | > 34 µM | 27.7 µM | 
CCc1cc(=O)c2ccc(Sc3cccc(Cl)n3)c(C)c2o1 | > 30.1 µM | 23.9 µM | > 30.1 µM | > 30.1 µM | 
Cc1cc(=O)oc2cc(Sc3cccc(Cl)[n+]3[O-])ccc12 | > 31.3 µM | 24.5 µM | > 31.3 µM | > 31.3 µM | 
CCc1cc(=O)c2ccc(Sc3cccc(Cl)[n+]3[O-])c(C)c2o1 | > 28.8 µM | > 28.8 µM | > 28.8 µM | > 28.8 µM | 
CC(=O)O[C@H]1C(=O)[C@@]2(C)[C@H]([C@H](OC(=O)c3ccccc3)[C@]3(O)C[C@H](OC(=O)[C@H](O)[C@@H](NC(=O)c4ccccc4)c4ccccc4)C(C)=C1C3(C)C)[C@]1(OC(C)=O)CO[C@@H]1C[C@@H]2O [PACLITAXEL] | 0.00412 µM | > 1 µM | 0.00546 µM | 0.00386 µM | 
Cc1cccc(CSc2ccc3c(C)cc(=O)oc3c2)c1 | > 33.7 µM | > 33.7 µM | > 33.7 µM | > 33.7 µM | 
Cc1cc(=O)oc2cc(SCc3cccc(OC(F)(F)F)c3)ccc12 | 14.8 µM | 15.3 µM | 17.4 µM | 15.5 µM | 
CCOc1ccc2c(=O)cc(CC)oc2c1CBr | > 32.1 µM | > 32.1 µM | > 32.1 µM | > 32.1 µM | 
Cc1cc(=O)oc2cc(SCc3cccnc3)ccc12 | > 35.3 µM | > 35.3 µM | > 35.3 µM | > 35.3 µM | 
CCc1cc(=O)c2ccc(OCC(C)C)c(CBr)c2o1 | > 29.5 µM | > 29.5 µM | > 29.5 µM | > 29.5 µM | 
CCc1oc2c(C)c(OCc3ccccc3)ccc2c(=O)c1Br | > 26.8 µM | > 26.8 µM | > 26.8 µM | > 26.8 µM | 
COc1cc(CSc2ccc3c(C)cc(=O)oc3c2)cc(OC)c1 | > 29.2 µM | > 29.2 µM | > 29.2 µM | > 29.2 µM | 
CCOc1ccc2c(=O)cc(C(C)Br)oc2c1CBr (stereo not given) | 15.6 µM | 12.8 µM | 19.8 µM | 20.9 µM | 
COc1cc(CSc2ccc3c(C)cc(=O)oc3c2)c([N+](=O)[O-])cc1OC | > 25.8 µM | > 25.8 µM | > 25.8 µM | > 25.8 µM | 

Compound | GI50 [1] | GI50 [2] | GI50 [3] | GI50 [4] | further results
CCc1oc2c(C)c(OC(C)C)ccc2c(=O)c1Br | 22.6 µM | 5.84 µM | > 30.8 µM | > 30.8 µM | 
COc1cccc(CSc2ccc3c(C)cc(=O)oc3c2)c1 | > 32 µM | > 32 µM | > 32 µM | > 32 µM | 
COc1ccc(Br)c(CSc2ccc3c(C)cc(=O)oc3c2)c1 | 16 µM | > 25.6 µM | 15.3 µM | > 25.6 µM | 
CCc1cc(=O)c2ccc(Sc3cccc(Cl)n3)cc2o1 | > 31.5 µM | > 31.5 µM | > 31.5 µM | > 31.5 µM | 
COC(=O)c1cccc(CSc2ccc3c(C)cc(=O)oc3c2)c1 | 2.06 µM | 5.41 µM | 7.7 µM | 14.1 µM | 
CCc1cc(=O)c2ccc(OCc3cccc(C)c3)c(C)c2o1 | 28.6 µM | 24.9 µM | 24.9 µM | 24.1 µM | 
CCc1cc(=O)c2ccc(OCc3cccc(C#N)c3)c(C)c2o1 | > 31.3 µM | > 31.3 µM | > 31.3 µM | > 31.3 µM | 
CC(C)COc1ccc2c(=O)cc(C(C)Br)oc2c1CBr (stereo not given) | 10.9 µM | 9.45 µM | 8.71 µM | 10.5 µM | 
Cc1cc(=O)oc2cc(Sc3cccc(Cl)n3)ccc12 | 0.92 µM | 0.92 µM | 2.11 µM | 1.15 µM | Activity [5]: 0.67%; Activity [6]: 5.02%; Activity [7]: Dose-dependent effect; Activity [8]: 83.58%; Activity [9]: 11.4%; Activity [10]: 10.36%; Activity [11]: Dose-dependent effect; Activity [12]: 88.98%; Activity [13]: 0.12%; Activity [14]: 16.03%; Activity [15]: 83.86%
Cc1cc(=O)oc2cc(SCc3cccc(C#N)c3)ccc12 | > 32.5 µM | > 32.5 µM | > 32.5 µM | > 32.5 µM | 
COc1ccc2c(=O)cc(C(C)Br)oc2c1CBr (stereo not given) | 15.1 µM | 17 µM | > 26.6 µM | > 26.6 µM | 
CCc1cc(=O)c2ccc(OCc3cccc(C(F)(F)F)c3)c(C)c2o1 | > 27.6 µM | > 27.6 µM | > 27.6 µM | > 27.6 µM | 
CC(C)Oc1ccc2c(=O)cc(C(C)Br)oc2c1CBr (stereo not given) | 12.8 µM | 11.4 µM | 12.8 µM | 15.5 µM | 
Cc1cc(=O)oc2cc(SCc3ccncc3)ccc12 | > 35.3 µM | > 35.3 µM | > 35.3 µM | > 35.3 µM | 
Cc1cc(=O)oc2cc(SCc3ccccn3)ccc12 | > 35.3 µM | > 35.3 µM | > 35.3 µM | > 35.3 µM | 
CCc1cc(=O)c2ccc(Sc3cccc(Cl)[n+]3[O-])cc2o1 | > 30 µM | > 30 µM | > 30 µM | > 30 µM | 
CCc1oc2c(C)c(OC)ccc2c(=O)c1Br | > 33.6 µM | 23.2 µM | > 33.6 µM | > 33.6 µM | 
CCc1cc(=O)c2ccc(OC)c(CBr)c2o1 | > 33.6 µM | > 33.6 µM | > 33.6 µM | > 33.6 µM | 
